Data: ChEMBL document CHEMBL3603782, “Antimalarial benzoheterocyclic 4-aminoquinolines: Structure-activity relationship, in vivo evaluation, mechanistic and bioactivation studies” (Bioorg Med Chem, 2015)
The source made the active and inactive calls. The calls are words filed in the database; no cut-off is given here.

How the values were obtained:
Plasmodium falciparum [1] = assay: Antiplasmodial activity against Plasmodium falciparum W2 infected in human erythrocytes after 48 hrs by [3H]-hypoxanthine incorporation assay; format: functional, organism-based
Plasmodium falciparum [2] = assay: Resistance index, ratio of IC50 for multidrug-resistant Plasmodium falciparum K1 to IC50 for Plasmodium falciparum W2; format: functional
Plasmodium falciparum [3] = assay: Antiplasmodial activity against multidrug-resistant Plasmodium falciparum K1 infected in human erythrocytes after 48 hrs by [3H]-hypoxanthine incorporation assay; format: functional, organism-based
Outline: (§1)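 Modified [3H]-hypoxanthine incorporation assay against P. falciparum NF54 (sensitive) and K1 (multidrug-resistant). Values are means of ≥2 or ≥3 independent experiments. The resistance index is the K1 IC50 divided by the NF54 IC50.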

Plasmodium berghei [4] = assay: Antimalarial activity against GFP-transfected Plasmodium berghei ANKA infected in mouse assessed as mean survival days at 10 mg/kg, po qd administered for 4 days; format: functional
Outline: (§2)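 Mice (n = 3) infected with GFP-transfected P. berghei ANKA. Compound given orally, dissolved in a vehicle containing ethanol and diluted 10× with water. Multi-dose arms were dosed once daily on four consecutive days (4, 24, 48, 72 h post-infection). Parasitaemia was measured by flow cytometry, detection limit 0.1%. Activity is % reduction relative to controls. Survival was followed for 30 days.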

Plasmodium berghei [5] = assay: Antimalarial activity against GFP-transfected Plasmodium berghei ANKA infected in mouse assessed as mean survival days at 30 mg/kg, po qd administered for 4 days; format: functional; outline: as §2
Plasmodium berghei [6] = assay: Antimalarial activity against GFP-transfected Plasmodium berghei ANKA infected in mouse assessed as reduction in parasitemia at 10 mg/kg, po qd administered for 4 days measured on day 4 post last dose by flow cytometric analysis relative to control; format: functional; set-up: scale not given: the % may be the effect or the level left
[7] = Lipophilicity, log P of the compound; format: physicochemical; settings: octanol/water
Plasmodium berghei [8] = assay: Antimalarial activity against GFP-transfected Plasmodium berghei ANKA infected in mouse assessed as reduction in parasitemia at 50 mg/kg, po qd administered for 4 days measured on day 4 post last dose by flow cytometric analysis relative to control; format: functional; set-up: scale not given: the % may be the effect or the level left
[9] = Inhibition of beta haematin formation after 5 to 6 hrs by pyridine-ferrichrome method; format: physicochemical
Outline: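 Modified β-haematin inhibition assay. Compounds from DMSO stocks, 0–1000 µM final, in duplicate. NP-40 added (30.55 µM). Haematin suspension added to give 0.5 M acetate pH 4.8 and 100 µM haematin, then incubated 5–6 h at 37 °C. Free haeme detected with pyridine/H2O/acetone/0.2 M HEPES pH 7.4 reagent (final pyridine ~5% v/v) plus acetone, and absorbance read.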

[10] = Metabolic stability in human liver microsomes assessed as compound remaining at […] after 30 mins by HPLC-MS/MS analysis in presence of NADPH; format: ADME; settings: read-out: Stability
Plasmodium berghei [11] = assay: Antimalarial activity against GFP-transfected Plasmodium berghei ANKA infected in mouse assessed as reduction in parasitemia at 50 mg/kg, po by flow cytometric analysis relative to control; format: functional; set-up: scale not given: the % may be the effect or the level left
Plasmodium berghei [12] = assay: Antimalarial activity against GFP-transfected Plasmodium berghei ANKA infected in mouse assessed as mean survival days at 50 mg/kg, po; format: functional; outline: as §2
[13] = Selectivity index, ratio of IC50 for CHO cells to IC50 for chloroquine-sensitive Plasmodium falciparum NF54; format: toxicity, cell-based; settings: hamster, read-out: Ratio IC50
Plasmodium falciparum [14] = assay: Antiplasmodial activity against chloroquine-sensitive Plasmodium falciparum NF54 infected in human erythrocytes after 48 hrs by [3H]-hypoxanthine incorporation assay; format: functional, organism-based; outline: as §1
Plasmodium falciparum [15] = assay: Resistance index, ratio of IC50 for multidrug-resistant Plasmodium falciparum K1 to IC50 for chloroquine-sensitive Plasmodium falciparum NF54; format: functional; outline: as §1
Plasmodium berghei [16] = assay: Antimalarial activity against GFP-transfected Plasmodium berghei ANKA infected in mouse assessed as mean survival days at 50 mg/kg, po qd administered for 4 days; format: functional; outline: as §2
[17] = Metabolic stability in BALB/c mouse liver microsomes assessed as compound remaining at […] after 30 mins by HPLC-MS/MS analysis in presence of NADPH; format: ADME; settings: read-out: Stability
CHO = assay: Cytotoxicity against CHO cells by MTT assay; format: cell-based; settings: Cricetulus griseus
Outline: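 CHO cells, MTT assay. Stocks 20 mg/mL in DMSO, diluted in complete medium; undissolved samples tested as suspensions. Emetine served as reference (10-fold dilutions, 6 concentrations, lowest 0.001 µg/mL). IC50 derived from full dose–response curves by non-linear fitting.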

Mus musculus [18] = assay: AUC in C57Bl/6 mouse at 5 mg/kg, iv; format: ADME, organism-based; settings: in vivo
Outline: (§3)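 C57Bl/6 mice, n = 3 per route. IV group dosed 5 mg/kg in DMSO, PEG, EtOH, PPG (2:6:1:7, v/v); tail-tip blood (20 µL) at 0.08, 0.5, 1, 3, 7 and 24 h. Oral group received a single 20 mg/kg gavage as a suspension in 0.5% HPMC in water; blood at 0.5, 1, 3, 5 and 24 h. Whole-blood LC–MS/MS (10–5000 ng/mL) after methanol protein precipitation; non-compartmental analysis.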

[19] = Total clearance in C57Bl/6 mouse at 5 mg/kg, iv; format: ADME, organism-based; settings: in vivo; outline: as §3
[20] = Elimination half life in C57Bl/6 mouse at 20 mg/kg, po; format: ADME, organism-based; settings: in vivo, read-out: beta t1/2 (converted); outline: as §3
Plasmodium berghei [21] = assay: Antimalarial activity against GFP-transfected Plasmodium berghei ANKA infected in mouse assessed as cure rate at 50 mg/kg, po qd administered for 4 days measured over 30 days; format: functional, organism-based
[22] = Cmax in C57Bl/6 mouse at 20 mg/kg, po; format: ADME, organism-based; set-up: dose 20 mg/kg, route oral; settings: in vivo; outline: as §3
[23] = Cmax in C57Bl/6 mouse at 5 mg/kg, iv; format: ADME, organism-based; set-up: dose 5 mg/kg, route intravenous; settings: in vivo; outline: as §3
[24] = Oral bioavailability in C57Bl/6 mouse at 20 mg/kg; format: ADME, organism-based; settings: in vivo; outline: as §3
[25] = Volume of distribution in C57Bl/6 mouse at 5 mg/kg, iv; format: ADME, organism-based; settings: in vivo; outline: as §3
[26] = Elimination half life in C57Bl/6 mouse at 5 mg/kg, iv; format: ADME, organism-based; settings: in vivo, read-out: beta t1/2 (converted); outline: as §3
Mus musculus [27] = assay: AUC in C57Bl/6 mouse at 20 mg/kg, po; format: ADME, organism-based; settings: in vivo; outline: as §3
[28] = Tmax in C57Bl/6 mouse at 20 mg/kg, po; format: ADME, organism-based; settings: in vivo; outline: as §3
Plasmodium berghei [29] = assay: Antimalarial activity against GFP-transfected Plasmodium berghei ANKA infected in mouse assessed as cure rate at 10 mg/kg, po qd administered for 4 days measured over 30 days; format: functional, organism-based
Mus musculus [30] = assay: Toxicity in mouse infected with GFP-transfected Plasmodium berghei ANKA at 50 mg/kg, po qd administered for 4 days measured over 30 days; format: organism-based; settings: in vivo, 720 h

SMILES: Clc1ccc2c(Nc3ccc4[nH]c(NCCN5CCOCC5)nc4c3)ccnc2c1
- IC50 (Plasmodium falciparum [1]): 189 nM
- Ratio IC50 (Plasmodium falciparum [2]): 3.93
- IC50 (Plasmodium falciparum [3]): 742 nM

SMILES: CCN(CC)CCCC(C)Nc1ccnc2cc(Cl)ccc12 (stereo unspecified) [CHLOROQUINE]
- MSD (Plasmodium berghei [4]): 16 days
- MSD (Plasmodium berghei [5]): 24 days
- Activity (Plasmodium berghei [6]): 99.9%

SMILES: CN(C)CCNc1nc2cc(Nc3ccnc4cc(Cl)ccc34)ccc2o1
- logP [7]: 3.38
- Activity (Plasmodium berghei [8]): 99.8%
- IC50 [9]: 363000 nM
- remaining at 0.5 h [10]: > 99%
- Activity (Plasmodium berghei [11]): 99.5%
- MSD (Plasmodium berghei [12]): 13.7 days
- selectivity ratio [13]: 633
- MSD (Plasmodium berghei [4]): 24 days
- IC50 (Plasmodium falciparum [14]): 12 nM
- Ratio IC50 (Plasmodium falciparum [15]): 3.5
- MSD (Plasmodium berghei [16]): 29.3 days
- remaining at 0.5 h [17]: > 99%
- IC50 (CHO): 7590 nM
- IC50 (Plasmodium falciparum [3]): 42 nM
- Activity (Plasmodium berghei [6]): 99.9%

SMILES: Clc1ccc2c(Nc3ccc4oc(NCCCN5CCCCC5)nc4c3)ccnc2c1
- logP [7]: 4.16
- AUC (Mus musculus [18]): 454 (umol/L).min
- Activity (Plasmodium berghei [8]): 99.8%
- IC50 [9]: 105000 nM
- remaining at 0.5 h [10]: 70%
- clearance [19]: 28.3 mL/min/kg
- Activity (Plasmodium berghei [11]): 99.5%
- MSD (Plasmodium berghei [12]): 14 days
- half-life [20]: 10.9 h
- Activity (Plasmodium berghei [21]): Active
- selectivity ratio [13]: 1060
- Cmax [22]: 1010 nM
- Cmax [23]: 2740 nM
- bioavailability [24]: 56%
- MSD (Plasmodium berghei [4]): 15.7 days
- Vd [25]: 24.5 L/kg
- half-life [26]: 10 h
- AUC (Mus musculus [27]): 1020 (umol/L).min
- IC50 (Plasmodium falciparum [14]): 10 nM
- Ratio IC50 (Plasmodium falciparum [15]): 3.9
- MSD (Plasmodium berghei [16]): >30 days
- Tmax [28]: 2.9 h
- remaining at 0.5 h [17]: 49%
- IC50 (CHO): 10600 nM
- IC50 (Plasmodium falciparum [3]): 39 nM
- Activity (Plasmodium berghei [6]): 99.8%

SMILES: CCN(CC)Cc1cc(Nc2ccnc3cc(Cl)ccc23)ccc1O [AMODIAQUINE]
- Activity (Plasmodium berghei [8]): 99.9%
- IC50 [9]: 43500 nM
- selectivity ratio [13]: 36800
- IC50 (Plasmodium falciparum [1]): 5 nM
- MSD (Plasmodium berghei [4]): >30 days
- Ratio IC50 (Plasmodium falciparum [2]): 1.6
- IC50 (Plasmodium falciparum [14]): 4 nM
- Ratio IC50 (Plasmodium falciparum [15]): 2.5
- MSD (Plasmodium berghei [16]): >30 days
- IC50 (CHO): 147000 nM
- IC50 (Plasmodium falciparum [3]): 8 nM
- Activity (Plasmodium berghei [6]): 100%

SMILES: Clc1ccc2c(Nc3ccc4oc(NCCN5CCCC5)nc4c3)ccnc2c1
- Activity (Plasmodium berghei [8]): 99.8%
- IC50 [9]: 91500 nM
- remaining at 0.5 h [10]: 62%
- Activity (Plasmodium berghei [11]): 99.5%
- MSD (Plasmodium berghei [12]): 23.3 days
- Activity (Plasmodium berghei [21]): Active
- selectivity ratio [13]: 327
- MSD (Plasmodium berghei [4]): >30 days
- Ratio IC50 (Plasmodium falciparum [2]): 2.75
- IC50 (Plasmodium falciparum [14]): 15 nM
- Ratio IC50 (Plasmodium falciparum [15]): 3.73
- MSD (Plasmodium berghei [16]): >30 days
- Activity (Plasmodium berghei [29]): Active
- Activity (Mus musculus [30]): Non-toxic
- remaining at 0.5 h [17]: 81%
- IC50 (CHO): 4900 nM
- Activity (Plasmodium berghei [6]): 99.8%
